According to ChEMBL document CHEMBL4627381, “Licochalcone A Selectively Resensitizes ABCG2-Overexpressing Multidrug-Resistant Cancer Cells to Chemotherapeutic Drugs” (J Nat Prod, 2020):
The source made the active and inactive calls. The calls are words filed in the database; no cut-off is given here.

What was measured:
NCI-H460 = experiment: Effect on mitoxantrone-induced cytotoxicity against human H460 cells assessed as fold change in mitoxantrone IC50 at 1 uM after 72 hrs by MTT assay relative to mitoxantrone IC50; format: functional
Method in brief: (§1)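 Parental S1 colon and H460 lung cancer cells were exposed for 72 h to a mitoxantrone or topotecan concentration series, with or without modulator at 0.5–3.0 μM, and read by MTT. Fold-reversal is IC50 without modulator divided by IC50 with modulator, taken from dose-response curves of three independent experiments.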

HEK293 [1] = experiment: Cytotoxicity against HEK293 cells after 72 hrs by CCK8 assay; format: cell-based; details: Homo sapiens, HEK293, 72 h
Method in brief: (§2)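 Cells seeded at 5000/well, allowed 24 h, then exposed to a concentration series for 72 h at 37 °C in DMSO vehicle (up to 0.5% v/v). HEK293 lines were read with CCK-8 and cancer lines with MTT. IC50 was taken from fitted dose-response curves over at least three independent experiments. Lines were kept drug-free for 7 days before assay.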

S1 [2] = experiment: Induction of pheophorbide A accumulation in human S1 cells at 20 uM incubated for 1 hr by FACScan flow cytometry; format: functional, cell-based
Method in brief: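 Cells held drug-free 7 days. 3 × 10^5 cells were suspended in IMDM with 5% FCS and loaded with pheophorbide A (ex 395/em 670 nm) for 1 h, with or without LCA (20 μM for single-concentration accumulation) or Ko143 3 μM as reference. Read immediately by flow cytometry. Efflux inhibition was run over a concentration range; mean ± SD of three experiments.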

S1-M1-80 = experiment: Potentiation of topotecan-induced apoptosis in human S1-M1-80 cells harboring ABCG2 (unknown origin) assessed as late apoptotic cells at 10 uM incubated for 48 hrs by annexin V/propidium iodide staining based flow cytometry (reference value: 6%); format: functional
ABCG2 = target: T1, ABCG2 (Homo sapiens, UniProt Q9UNQ0); experiment: Modulation of ABCG2 (unknown origin) expressed in High Five insect cell vesicle membrane assessed as maximal stimulation of ATPase activity after 20 mins by colorimetric assay relative to baseline; details: membrane vesicles of High Five insect cells expressing ABCG2, read-out: Activity
T1 sequence (Q9UNQ0 whole entry): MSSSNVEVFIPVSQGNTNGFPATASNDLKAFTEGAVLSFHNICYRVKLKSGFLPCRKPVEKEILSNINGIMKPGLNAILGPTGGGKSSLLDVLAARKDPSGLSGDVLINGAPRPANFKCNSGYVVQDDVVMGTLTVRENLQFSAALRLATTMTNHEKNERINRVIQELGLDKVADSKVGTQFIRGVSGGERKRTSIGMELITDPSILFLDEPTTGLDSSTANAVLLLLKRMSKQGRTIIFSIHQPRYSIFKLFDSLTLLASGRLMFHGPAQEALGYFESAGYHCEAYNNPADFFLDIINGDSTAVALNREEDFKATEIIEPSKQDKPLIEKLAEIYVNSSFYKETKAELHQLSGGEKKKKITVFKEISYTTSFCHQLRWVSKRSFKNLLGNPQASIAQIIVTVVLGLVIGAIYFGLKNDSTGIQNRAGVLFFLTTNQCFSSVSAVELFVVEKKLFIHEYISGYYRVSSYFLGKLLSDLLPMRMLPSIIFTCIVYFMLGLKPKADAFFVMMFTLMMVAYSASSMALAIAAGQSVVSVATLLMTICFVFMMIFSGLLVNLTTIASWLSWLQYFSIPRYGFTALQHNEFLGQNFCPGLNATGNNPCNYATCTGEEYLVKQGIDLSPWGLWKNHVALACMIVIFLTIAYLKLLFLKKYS
Method in brief: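 Membrane vesicles from ABCG2-expressing High Five cells were incubated with LCA (0–390 μM) at 37 °C for 20 min in 50 mM MES-Tris pH 6.8 with ouabain, DTT, NaN3, EGTA and KCl, ±0.3 mM vanadate. Liberated Pi was read by molybdate/ascorbate colorimetry at 880 nm. Vi-sensitive activity = activity minus activity with vanadate; mean ± SD of three experiments.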

HEK293 [3] = experiment: Effect on etoposide-induced cytotoxicity against HEK293 cells assessed as fold change in etoposide IC50 at 2 uM after 72 hrs by CCK8 assay relative to etoposide IC50; format: cell-based; details: human, hek293, 72 h
Method in brief: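 Reversal assay in parental pcDNA-HEK293 and transfected HEK293 lines (ABCB1 for colchicine, ABCC1 for etoposide, ABCG2 for mitoxantrone/topotecan). Substrate drug series was given with or without nontoxic modulator (0.5, 1.0, 2.0 or 3.0 μM) for 72 h, with a CCK-8 read-out. Fold-reversal is substrate IC50 without modulator divided by IC50 with modulator. Three independent experiments.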

[4] = Cytotoxicity against human NCI-H460/MX20 cells harboring ABCG2 after 72 hrs by MTT assay; format: functional, cell-based; details: NCI-H460/MX20, 72 h; method in brief: as §2
[5] = target: T2, Broad substrate specificity ATP-binding cassette transporter ABCG2 (Homo sapiens, UniProt Q9UNQ0); experiment: Reversal of human ABCG2-mediated multidrug resistance in HEK293/R482 cells assessed as fold change in mitoxantrone IC50 at 0.5 uM after 72 hrs by CCK8 assay relative to mitoxantrone IC50; format: cell-based
T2 sequence (Q9UNQ0 whole entry): T1 sequence (Q9UNQ0 whole entry)
Method in brief: (§3)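 Cells were seeded at 5000/well for 24 h, then given colchicine, etoposide, mitoxantrone or topotecan ± non-toxic modulator (0.5–3.0 μM) for 72 h, with DMSO up to 0.5%. IC50 came from fitted curves (mean ± SD, three experiments). Fold-reversal = IC50 without modulator ÷ IC50 with modulator.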

[6] = target: ATP-dependent translocase ABCB1 (Homo sapiens, UniProt P08183); experiment: Reversal of human ABCB1-mediated multidrug resistance in HEK293/MDR19 cells assessed as fold change in colchicine IC50 at 0.5 uM after 72 hrs by CCK8 relative to colchicine IC50; format: cell-based; method in brief: as §3
[7] = target: Multidrug resistance-associated protein 1 (Homo sapiens, UniProt P33527); experiment: Reversal of human ABCC1-mediated multidrug resistance in HEK293/MRP1 cells assessed as fold-change in etoposide IC50 at 3 uM after 72 hrs by CCK8 relative to etoposide IC50; format: cell-based; method in brief: as §3
[8] = target: T2, Broad substrate specificity ATP-binding cassette transporter ABCG2; experiment: Reversal of ABCG2 (unknown origin)-mediated multidrug resistance in human S1-M1-80 cells assessed as fold-change in mitoxantrone IC50 at 1 uM after 72 hrs by MTT assay relative to mitoxantrone IC50; format: cell-based; details: s1-m1-80, 72 h
Method in brief: (§4)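 MTT readout in S1-M1-80 colon cancer cells (mitoxantrone-selected, held in 80 μM mitoxantrone, then drug-free 7 days before assay). Cells were seeded at 5000/well for 24 h, then given increasing mitoxantrone or topotecan with DMSO or non-toxic modulator for 72 h at 37 °C. IC50 came from fitted dose-response curves (at least three independent experiments). Fold-reversal = IC50 without modulator ÷ IC50 with modulator.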

HEK293 [9] = experiment: Cytotoxicity against HEK293 cells overexpressing human ABCG2 after 72 hrs by CCK8 assay; format: ADME, cell-based; details: HEK293, 72 h; method in brief: as §2
GES1 = experiment: Cytotoxicity against human GES-1 cells; format: cell-based
S1 [10] = experiment: Effect on mitoxantrone-induced cytotoxicity against human S1 cells assessed as fold change in mitoxantrone IC50 at 3 uM after 72 hrs by MTT assay relative to mitoxantrone IC50; format: functional; method in brief: as §1
[11] = target: T2, Broad substrate specificity ATP-binding cassette transporter ABCG2; experiment: Reversal of ABCG2 (unknown origin)-mediated multidrug resistance in human S1-M1-80 cells assessed as fold-change in topotecan IC50 at 0.5 uM after 72 hrs by MTT assay relative to topotecan IC50; format: cell-based; details: s1-m1-80, 72 h; method in brief: as §4

Multidrug resistance-associated protein 1, sequence (P33527 whole entry): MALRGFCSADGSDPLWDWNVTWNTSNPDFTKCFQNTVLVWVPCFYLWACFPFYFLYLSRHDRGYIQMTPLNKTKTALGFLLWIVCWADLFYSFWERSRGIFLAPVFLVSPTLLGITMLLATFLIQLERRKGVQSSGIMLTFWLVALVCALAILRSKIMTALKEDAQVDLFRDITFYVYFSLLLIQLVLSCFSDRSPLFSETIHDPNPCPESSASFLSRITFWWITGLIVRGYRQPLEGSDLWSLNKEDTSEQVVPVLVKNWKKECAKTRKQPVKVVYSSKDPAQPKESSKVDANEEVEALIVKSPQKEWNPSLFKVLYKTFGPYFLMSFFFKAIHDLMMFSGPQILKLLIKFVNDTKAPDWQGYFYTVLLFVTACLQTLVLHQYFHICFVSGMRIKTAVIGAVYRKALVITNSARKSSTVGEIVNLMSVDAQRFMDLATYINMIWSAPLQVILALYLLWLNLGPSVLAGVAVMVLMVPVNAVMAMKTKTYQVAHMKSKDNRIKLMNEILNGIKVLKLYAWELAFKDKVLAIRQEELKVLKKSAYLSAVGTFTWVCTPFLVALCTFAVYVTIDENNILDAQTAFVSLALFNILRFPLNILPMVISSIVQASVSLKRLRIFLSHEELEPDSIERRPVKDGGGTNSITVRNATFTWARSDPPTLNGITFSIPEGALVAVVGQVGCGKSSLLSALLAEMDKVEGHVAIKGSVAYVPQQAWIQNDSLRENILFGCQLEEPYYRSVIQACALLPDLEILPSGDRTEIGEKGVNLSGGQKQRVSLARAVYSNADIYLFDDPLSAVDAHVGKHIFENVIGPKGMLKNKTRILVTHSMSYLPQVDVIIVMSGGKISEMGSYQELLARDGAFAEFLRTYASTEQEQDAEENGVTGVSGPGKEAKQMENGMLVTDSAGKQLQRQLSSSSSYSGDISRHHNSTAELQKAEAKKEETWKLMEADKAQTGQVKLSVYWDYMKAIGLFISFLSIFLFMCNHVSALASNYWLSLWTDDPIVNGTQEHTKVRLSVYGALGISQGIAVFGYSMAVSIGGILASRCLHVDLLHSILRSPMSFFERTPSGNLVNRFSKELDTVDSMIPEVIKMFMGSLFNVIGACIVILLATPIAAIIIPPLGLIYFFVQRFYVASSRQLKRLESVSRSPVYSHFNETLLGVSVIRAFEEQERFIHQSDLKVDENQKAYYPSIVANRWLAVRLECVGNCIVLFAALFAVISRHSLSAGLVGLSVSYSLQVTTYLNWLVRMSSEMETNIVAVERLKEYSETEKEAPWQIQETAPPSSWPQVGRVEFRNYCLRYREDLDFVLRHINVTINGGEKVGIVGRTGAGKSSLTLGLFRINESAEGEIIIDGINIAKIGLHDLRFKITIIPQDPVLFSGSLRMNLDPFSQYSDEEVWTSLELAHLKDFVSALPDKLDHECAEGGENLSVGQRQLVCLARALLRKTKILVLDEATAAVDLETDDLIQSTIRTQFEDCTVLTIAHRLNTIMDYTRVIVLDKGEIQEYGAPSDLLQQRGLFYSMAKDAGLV
ATP-dependent translocase ABCB1, sequence (P08183 whole entry): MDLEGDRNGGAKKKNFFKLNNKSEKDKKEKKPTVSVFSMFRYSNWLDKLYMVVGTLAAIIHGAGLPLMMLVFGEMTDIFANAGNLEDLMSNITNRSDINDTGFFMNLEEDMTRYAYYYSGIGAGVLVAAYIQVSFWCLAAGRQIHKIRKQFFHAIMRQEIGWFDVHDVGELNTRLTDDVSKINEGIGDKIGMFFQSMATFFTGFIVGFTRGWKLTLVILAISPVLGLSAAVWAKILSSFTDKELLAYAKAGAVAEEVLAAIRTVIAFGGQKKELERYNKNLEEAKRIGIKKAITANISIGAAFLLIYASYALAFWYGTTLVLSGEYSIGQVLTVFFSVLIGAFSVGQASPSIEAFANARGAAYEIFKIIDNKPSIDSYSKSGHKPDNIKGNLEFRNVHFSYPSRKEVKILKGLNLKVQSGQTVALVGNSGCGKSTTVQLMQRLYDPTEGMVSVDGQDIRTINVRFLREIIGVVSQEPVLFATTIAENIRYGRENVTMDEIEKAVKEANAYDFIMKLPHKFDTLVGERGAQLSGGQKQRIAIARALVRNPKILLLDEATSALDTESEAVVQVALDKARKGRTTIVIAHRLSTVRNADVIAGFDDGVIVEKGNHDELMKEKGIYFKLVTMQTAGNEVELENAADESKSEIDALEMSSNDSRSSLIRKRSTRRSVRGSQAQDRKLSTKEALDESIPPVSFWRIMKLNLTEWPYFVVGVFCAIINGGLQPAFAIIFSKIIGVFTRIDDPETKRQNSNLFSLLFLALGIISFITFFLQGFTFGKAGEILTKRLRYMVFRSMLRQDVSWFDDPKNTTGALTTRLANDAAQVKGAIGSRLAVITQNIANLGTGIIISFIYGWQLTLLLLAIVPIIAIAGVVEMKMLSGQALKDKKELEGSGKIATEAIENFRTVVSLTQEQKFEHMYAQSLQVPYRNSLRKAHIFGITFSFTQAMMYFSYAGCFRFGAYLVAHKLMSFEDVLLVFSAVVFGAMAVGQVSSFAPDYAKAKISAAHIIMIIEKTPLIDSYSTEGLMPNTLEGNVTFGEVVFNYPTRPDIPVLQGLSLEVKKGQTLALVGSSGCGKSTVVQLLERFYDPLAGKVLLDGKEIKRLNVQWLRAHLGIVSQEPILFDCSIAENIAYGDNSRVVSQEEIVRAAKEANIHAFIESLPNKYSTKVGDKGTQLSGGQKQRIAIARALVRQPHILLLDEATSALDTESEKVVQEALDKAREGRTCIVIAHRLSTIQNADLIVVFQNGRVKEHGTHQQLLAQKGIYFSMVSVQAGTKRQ

For `C=CC(C)(C)c1cc(/C=C/C(=O)c2ccc(O)cc2)c(OC)cc1O` [LICOAGROCHACONE A], which “fold change (FC)” value (NCI-H460) is on record?
The value was 1.1.

What about the IC50 (HEK293 [1]) of the same compound?
The IC50 was 10 to 50 µM.

What about the Activity (S1 [2]) of the same compound?
The Activity was “inactive”.

And the Activity (S1-M1-80)?
Its Activity is 22.5%.

What about the Emax at 20 min (ABCG2) of the same compound?
The Emax at 20 min was 150%.

And the “fold change (FC)” value (HEK293 [3])?
Its value is 0.7.

What about the IC50 [4] of the same compound?
Its IC50 is 10 to 50 µM.

And the “fold change (FC)” value [5]?
The value was 2.7.

What about the “fold change (FC)” value [6] of the same compound?
Its value is 1.

And the “fold change (FC)” value [7]?
Its value is 1.1.

What about the “fold change (FC)” value [8] of the same compound?
Its value is 10.8.

And the IC50 (HEK293 [9])?
The IC50 was 10 to 50 µM.

What about the IC50 (GES1) of the same compound?
The IC50 was > 180 µM.

What about the “fold change (FC)” value (S1 [10]) of the same compound?
The value was 1.

What about the “fold change (FC)” value [11] of the same compound?
The value was 9.8.
